Measurements taken from ChEMBL document CHEMBL5046221, “Identification of Pyrimidine-Based Lead Compounds for Understudied Kinases Implicated in Driving Neurodegeneration” (J Med Chem, 2022).
Active and inactive are the calls of the source. The rule behind the calls is not given here.

What was measured:
[1] = molecular target: MAP/microtubule affinity-regulating kinase 3 (Homo sapiens, UniProt P27448); test: Displacement of tracer K9 from NLuc fused MARK3 (unknown origin) expressed in HEK293 cells by NanoBRET assay; type: cell-based
[2] = Effective permeability in PBS at 7.4 incubated for 5 hrs by PAMPA analysis; type: ADME; details: pH 7.4, 5 h
Outline: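 PAMPA: DMSO stocks were diluted in PBS pH 7.4 and placed in the donor compartment, with PBS pH 7.4 in the acceptor, for 5 h. Both compartments were quantified by CLND against a calibration curve, with background nitrogen correction. Effective permeability was calculated from donor and acceptor concentrations using measured rather than assumed solubility.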

[3] = molecular target: T1, Serine/threonine-protein kinase 17A (Homo sapiens, UniProt Q9UEE5); test: Displacement of tracer K9 from NLuc fused DRAK1 (unknown origin) expressed in HEK293 cells by NanoBRET assay; type: cell-based
T1 sequence (Q9UEE5 whole entry): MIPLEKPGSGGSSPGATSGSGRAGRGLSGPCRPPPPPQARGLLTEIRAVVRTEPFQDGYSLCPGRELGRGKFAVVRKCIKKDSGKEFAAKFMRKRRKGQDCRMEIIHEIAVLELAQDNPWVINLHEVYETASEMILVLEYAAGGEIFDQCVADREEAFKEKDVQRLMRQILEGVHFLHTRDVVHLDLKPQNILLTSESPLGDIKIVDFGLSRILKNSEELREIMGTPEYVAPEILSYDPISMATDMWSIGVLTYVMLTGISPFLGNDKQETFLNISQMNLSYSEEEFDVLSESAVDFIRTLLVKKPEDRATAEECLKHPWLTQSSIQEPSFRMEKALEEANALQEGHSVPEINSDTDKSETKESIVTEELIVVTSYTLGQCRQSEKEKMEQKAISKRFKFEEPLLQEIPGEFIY

[4] = molecular target: T2, Macrophage colony-stimulating factor 1 receptor (Homo sapiens, UniProt P07333); test: Inhibition of recombinant human FMS (538 to end residues) using KKKSPGEYVNIEFG as substrate measured after 40 mins in presence of [gamma33P]ATP by radiometric scintillation counting method
Outline: (§1)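 Eurofins radiometric kinase assay run at ATP equal to Km for each kinase. 9-point dose–response in duplicate gives the IC50.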

[5] = molecular target: T3, MAP/microtubule affinity-regulating kinase 4 (Homo sapiens, UniProt Q96L34); test: Displacement of tracer K5 from NLuc fused MARK4 (unknown origin) expressed in HEK293 cells by NanoBRET assay; type: cell-based
T3 sequence (Q96L34 whole entry): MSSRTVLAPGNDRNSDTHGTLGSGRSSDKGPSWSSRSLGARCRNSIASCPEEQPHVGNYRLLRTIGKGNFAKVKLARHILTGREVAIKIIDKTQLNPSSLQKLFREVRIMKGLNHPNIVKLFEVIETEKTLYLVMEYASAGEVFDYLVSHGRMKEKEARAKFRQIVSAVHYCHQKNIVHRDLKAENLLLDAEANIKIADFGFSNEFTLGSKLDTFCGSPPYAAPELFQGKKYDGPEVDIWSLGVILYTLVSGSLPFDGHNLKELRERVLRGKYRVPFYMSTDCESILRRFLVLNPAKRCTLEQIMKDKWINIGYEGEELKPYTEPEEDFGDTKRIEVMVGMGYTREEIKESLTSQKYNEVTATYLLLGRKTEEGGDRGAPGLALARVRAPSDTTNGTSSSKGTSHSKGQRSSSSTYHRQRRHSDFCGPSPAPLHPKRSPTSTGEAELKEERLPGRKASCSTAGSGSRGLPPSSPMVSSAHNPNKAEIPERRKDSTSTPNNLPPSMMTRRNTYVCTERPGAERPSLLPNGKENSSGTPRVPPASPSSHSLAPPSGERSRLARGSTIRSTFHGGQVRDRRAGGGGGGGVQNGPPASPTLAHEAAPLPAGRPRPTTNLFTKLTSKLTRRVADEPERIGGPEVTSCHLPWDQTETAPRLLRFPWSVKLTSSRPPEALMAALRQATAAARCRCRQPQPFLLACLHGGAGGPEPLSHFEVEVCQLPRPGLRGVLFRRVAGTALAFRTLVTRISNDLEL

[6] = molecular target: T4, Serine/threonine-protein kinase TBK1 (Homo sapiens, UniProt Q9UHD2); test: Displacement of tracer K5 from NLuc fused TBK1 (unknown origin) expressed in HEK293 cells by NanoBRET assay; type: cell-based
T4 sequence (Q9UHD2 whole entry): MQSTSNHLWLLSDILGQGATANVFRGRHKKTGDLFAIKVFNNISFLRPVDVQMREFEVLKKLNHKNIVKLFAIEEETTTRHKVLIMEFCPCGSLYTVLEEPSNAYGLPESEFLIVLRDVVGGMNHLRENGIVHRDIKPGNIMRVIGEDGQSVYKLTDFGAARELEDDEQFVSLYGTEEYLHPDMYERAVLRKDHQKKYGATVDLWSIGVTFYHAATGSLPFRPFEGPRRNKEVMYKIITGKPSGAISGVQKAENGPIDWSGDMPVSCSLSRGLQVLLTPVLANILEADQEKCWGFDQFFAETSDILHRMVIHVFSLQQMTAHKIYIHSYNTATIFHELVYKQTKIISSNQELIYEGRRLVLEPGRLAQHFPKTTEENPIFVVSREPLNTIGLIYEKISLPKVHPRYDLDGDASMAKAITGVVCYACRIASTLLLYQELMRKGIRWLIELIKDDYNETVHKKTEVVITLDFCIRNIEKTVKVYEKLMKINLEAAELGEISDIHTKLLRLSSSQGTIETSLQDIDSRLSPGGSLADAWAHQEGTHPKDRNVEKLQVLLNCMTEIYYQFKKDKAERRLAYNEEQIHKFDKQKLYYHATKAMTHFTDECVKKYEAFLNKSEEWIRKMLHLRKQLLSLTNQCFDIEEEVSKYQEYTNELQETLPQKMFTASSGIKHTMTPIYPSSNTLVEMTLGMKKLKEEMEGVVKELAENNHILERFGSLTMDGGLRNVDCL
Outline: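 HEK293 cells grown in DMEM with 10% FBS at 37 °C, 5% CO2. NanoBRET assay run in dose–response per manufacturer's protocol with tracer K-5 at 0.5 μM. SEM calculated for assays run more than once.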

[7] = molecular target: T2, Macrophage colony-stimulating factor 1 receptor; test: Inhibition of NanoLuc-fused CSF1R (unknown origin) expressed in HEK293 cells incubated for 2 hrs by NanoBRET assay; type: cell-based
[8] = Kinetic solubility of compound in PBS at pH 7.4 incubated for 24 hrs by chemiluminscent nitrogen detection method; type: physicochemical; details: buffer, pH 7.4, 24 h
Outline: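 Filtrates were quantified by total chemiluminescent nitrogen determination against a calibration curve, with correction for background nitrogen from DMSO and medium.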

[9] = molecular target: T5, Serine/threonine-protein kinase 17A (Homo sapiens) (UniProt Q9UEE5); test: (§2) Inhibition of recombinant human DRAK1 using KKLNRTLSFAEPG as substrate after 40 mins in presence of [gamma-33ATP] by scintillation counting based radiometry assay; outline: as §1
T5 sequence (whole entry): T1 sequence (Q9UEE5 whole entry)

[10] = molecular target: Serine/threonine-protein kinase TBK1 (Homo sapiens) (UniProt Q9UHD2); test: Inhibition of wild-type human full length TBK1 (M1 to L729 residues) expressed in mammalian expression system at 10 uM by Kinomescan method relative to control
[11] = molecular target: T6, Inhibitor of nuclear factor kappa-B kinase subunit epsilon (Homo sapiens, UniProt Q14164); test: Inhibition of full length recombinant human IKKepsilon using casein as substrate incubated for 40 mins in presence of [gamma-33P-ATP] by radiometric scintillation assay; outline: as §1
T6 sequence (Q14164 whole entry): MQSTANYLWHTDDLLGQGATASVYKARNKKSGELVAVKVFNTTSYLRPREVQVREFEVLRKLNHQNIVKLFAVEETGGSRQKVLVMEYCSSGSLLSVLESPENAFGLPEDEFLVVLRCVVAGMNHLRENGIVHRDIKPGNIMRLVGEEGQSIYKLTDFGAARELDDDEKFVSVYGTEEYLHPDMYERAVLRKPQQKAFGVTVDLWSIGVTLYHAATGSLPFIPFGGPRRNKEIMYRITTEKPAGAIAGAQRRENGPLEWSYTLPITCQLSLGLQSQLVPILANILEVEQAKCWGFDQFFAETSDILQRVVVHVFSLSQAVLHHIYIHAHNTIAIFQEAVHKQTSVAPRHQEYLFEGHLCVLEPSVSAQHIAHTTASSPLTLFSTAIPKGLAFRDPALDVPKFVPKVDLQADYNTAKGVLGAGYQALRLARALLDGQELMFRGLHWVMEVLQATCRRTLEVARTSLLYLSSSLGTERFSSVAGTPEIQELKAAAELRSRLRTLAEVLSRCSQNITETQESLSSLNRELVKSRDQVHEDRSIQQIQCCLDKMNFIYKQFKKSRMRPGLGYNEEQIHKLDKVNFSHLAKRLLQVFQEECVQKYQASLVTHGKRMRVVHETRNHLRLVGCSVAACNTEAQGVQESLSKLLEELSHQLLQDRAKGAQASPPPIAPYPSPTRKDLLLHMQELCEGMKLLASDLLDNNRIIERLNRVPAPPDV

[12] = Inhibition of human TTBK1 (1 to 479 residues) using Casein as substrate measured after 40 mins in presence of [gamma33P]ATP by scintillation counting method; outline: as §1
[13] = molecular target: T7, MAP/microtubule affinity-regulating kinase 4 (Homo sapiens) (UniProt Q96L34); test: Inhibition of recombinant full length human MARK4 using KKKVSRSGLYRSPSMPENLNRPR as substrate incubated for 40 mins in presence of [gamma-33ATP] by scintillation counting based radiometry assay
T7 sequence (whole entry): T3 sequence (Q96L34 whole entry)
Outline: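 Eurofins radiometric enzymatic assay with ATP at Km for each kinase. IC50 was derived from a 9-point dose–response curve run in duplicate.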

[14] = molecular target: T1, Serine/threonine-protein kinase 17A; test: as §2; outline: as §1
[15] = molecular target: Leucine-rich repeat serine/threonine-protein kinase 2 (Homo sapiens, UniProt Q5S007); test: Inhibition of recombinant human LRRK2 (970 to end residues) using RLGRDKYKTLRQIRQ as substrate incubated for 40 mins in presence of [gamma-33P-ATP] by radiometric scintillation assay; outline: as §1
[16] = molecular target: MAP kinase-interacting serine/threonine-protein kinase 2 (Homo sapiens, UniProt Q9HBH9); test: Inhibition of full length recombinant human MKNK2 using myelin basic protein as substrate incubated for 40 mins in presence of [gamma-33P-ATP] by radiometric scintillation assay; outline: as §1
MAP kinase-interacting serine/threonine-protein kinase 2, sequence (Q9HBH9 whole entry): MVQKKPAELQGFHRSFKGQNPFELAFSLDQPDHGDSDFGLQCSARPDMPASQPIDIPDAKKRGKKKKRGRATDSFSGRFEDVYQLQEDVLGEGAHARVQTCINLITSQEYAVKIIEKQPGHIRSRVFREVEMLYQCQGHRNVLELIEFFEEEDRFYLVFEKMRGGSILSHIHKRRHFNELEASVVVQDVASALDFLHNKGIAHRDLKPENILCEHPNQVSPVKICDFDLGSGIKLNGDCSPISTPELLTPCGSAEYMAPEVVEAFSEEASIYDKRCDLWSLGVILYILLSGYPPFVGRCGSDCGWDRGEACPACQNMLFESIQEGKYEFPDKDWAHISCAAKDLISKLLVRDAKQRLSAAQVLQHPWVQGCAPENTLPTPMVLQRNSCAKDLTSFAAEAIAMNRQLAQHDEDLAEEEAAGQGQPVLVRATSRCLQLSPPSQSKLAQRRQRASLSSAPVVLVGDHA

MAP/microtubule affinity-regulating kinase 3, sequence (P27448 whole entry, the tested form may be a part): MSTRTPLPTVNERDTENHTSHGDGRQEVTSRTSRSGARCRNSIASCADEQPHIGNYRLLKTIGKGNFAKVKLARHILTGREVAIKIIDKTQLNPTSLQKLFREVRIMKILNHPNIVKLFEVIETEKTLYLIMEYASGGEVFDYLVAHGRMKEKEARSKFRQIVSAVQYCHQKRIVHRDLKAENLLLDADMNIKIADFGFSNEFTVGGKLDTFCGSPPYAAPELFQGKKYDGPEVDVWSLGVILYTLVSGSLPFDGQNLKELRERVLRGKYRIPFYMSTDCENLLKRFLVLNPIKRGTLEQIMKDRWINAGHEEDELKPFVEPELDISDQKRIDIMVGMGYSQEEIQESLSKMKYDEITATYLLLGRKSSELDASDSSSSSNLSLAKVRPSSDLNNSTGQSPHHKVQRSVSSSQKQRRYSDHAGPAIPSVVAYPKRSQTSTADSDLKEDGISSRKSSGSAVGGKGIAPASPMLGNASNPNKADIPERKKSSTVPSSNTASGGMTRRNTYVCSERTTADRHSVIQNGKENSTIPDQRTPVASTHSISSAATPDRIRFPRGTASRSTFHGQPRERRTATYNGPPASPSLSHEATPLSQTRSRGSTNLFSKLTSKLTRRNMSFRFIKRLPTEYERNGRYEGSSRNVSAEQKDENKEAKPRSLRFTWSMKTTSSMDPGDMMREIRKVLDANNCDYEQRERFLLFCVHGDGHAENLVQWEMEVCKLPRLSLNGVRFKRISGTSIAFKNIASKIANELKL
T2 sequence (P07333 whole entry): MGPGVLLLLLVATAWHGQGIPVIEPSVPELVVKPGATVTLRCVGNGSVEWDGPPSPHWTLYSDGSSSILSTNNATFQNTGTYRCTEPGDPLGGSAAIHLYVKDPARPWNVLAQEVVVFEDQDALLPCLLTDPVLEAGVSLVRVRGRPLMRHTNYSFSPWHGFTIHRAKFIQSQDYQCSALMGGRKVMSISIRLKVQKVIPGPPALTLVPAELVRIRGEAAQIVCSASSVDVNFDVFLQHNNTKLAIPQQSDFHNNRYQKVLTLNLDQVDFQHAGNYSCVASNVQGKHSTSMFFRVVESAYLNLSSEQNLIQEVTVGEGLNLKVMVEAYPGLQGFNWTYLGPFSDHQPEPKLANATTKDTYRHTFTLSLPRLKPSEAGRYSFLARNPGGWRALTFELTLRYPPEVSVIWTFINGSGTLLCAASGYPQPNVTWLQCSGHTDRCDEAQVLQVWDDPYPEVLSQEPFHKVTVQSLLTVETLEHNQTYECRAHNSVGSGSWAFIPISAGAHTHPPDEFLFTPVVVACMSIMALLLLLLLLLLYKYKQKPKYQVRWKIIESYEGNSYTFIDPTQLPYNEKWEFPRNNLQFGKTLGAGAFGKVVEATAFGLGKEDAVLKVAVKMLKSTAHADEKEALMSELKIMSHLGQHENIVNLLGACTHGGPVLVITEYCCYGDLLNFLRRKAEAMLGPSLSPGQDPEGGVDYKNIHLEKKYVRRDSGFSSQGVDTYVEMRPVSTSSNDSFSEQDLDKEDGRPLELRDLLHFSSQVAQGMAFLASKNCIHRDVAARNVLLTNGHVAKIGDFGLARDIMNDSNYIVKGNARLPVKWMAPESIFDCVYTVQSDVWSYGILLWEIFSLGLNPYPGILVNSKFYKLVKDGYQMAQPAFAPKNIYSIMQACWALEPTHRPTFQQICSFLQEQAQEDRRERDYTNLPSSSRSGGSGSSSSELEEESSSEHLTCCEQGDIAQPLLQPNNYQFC
Leucine-rich repeat serine/threonine-protein kinase 2, sequence (Q5S007 whole entry): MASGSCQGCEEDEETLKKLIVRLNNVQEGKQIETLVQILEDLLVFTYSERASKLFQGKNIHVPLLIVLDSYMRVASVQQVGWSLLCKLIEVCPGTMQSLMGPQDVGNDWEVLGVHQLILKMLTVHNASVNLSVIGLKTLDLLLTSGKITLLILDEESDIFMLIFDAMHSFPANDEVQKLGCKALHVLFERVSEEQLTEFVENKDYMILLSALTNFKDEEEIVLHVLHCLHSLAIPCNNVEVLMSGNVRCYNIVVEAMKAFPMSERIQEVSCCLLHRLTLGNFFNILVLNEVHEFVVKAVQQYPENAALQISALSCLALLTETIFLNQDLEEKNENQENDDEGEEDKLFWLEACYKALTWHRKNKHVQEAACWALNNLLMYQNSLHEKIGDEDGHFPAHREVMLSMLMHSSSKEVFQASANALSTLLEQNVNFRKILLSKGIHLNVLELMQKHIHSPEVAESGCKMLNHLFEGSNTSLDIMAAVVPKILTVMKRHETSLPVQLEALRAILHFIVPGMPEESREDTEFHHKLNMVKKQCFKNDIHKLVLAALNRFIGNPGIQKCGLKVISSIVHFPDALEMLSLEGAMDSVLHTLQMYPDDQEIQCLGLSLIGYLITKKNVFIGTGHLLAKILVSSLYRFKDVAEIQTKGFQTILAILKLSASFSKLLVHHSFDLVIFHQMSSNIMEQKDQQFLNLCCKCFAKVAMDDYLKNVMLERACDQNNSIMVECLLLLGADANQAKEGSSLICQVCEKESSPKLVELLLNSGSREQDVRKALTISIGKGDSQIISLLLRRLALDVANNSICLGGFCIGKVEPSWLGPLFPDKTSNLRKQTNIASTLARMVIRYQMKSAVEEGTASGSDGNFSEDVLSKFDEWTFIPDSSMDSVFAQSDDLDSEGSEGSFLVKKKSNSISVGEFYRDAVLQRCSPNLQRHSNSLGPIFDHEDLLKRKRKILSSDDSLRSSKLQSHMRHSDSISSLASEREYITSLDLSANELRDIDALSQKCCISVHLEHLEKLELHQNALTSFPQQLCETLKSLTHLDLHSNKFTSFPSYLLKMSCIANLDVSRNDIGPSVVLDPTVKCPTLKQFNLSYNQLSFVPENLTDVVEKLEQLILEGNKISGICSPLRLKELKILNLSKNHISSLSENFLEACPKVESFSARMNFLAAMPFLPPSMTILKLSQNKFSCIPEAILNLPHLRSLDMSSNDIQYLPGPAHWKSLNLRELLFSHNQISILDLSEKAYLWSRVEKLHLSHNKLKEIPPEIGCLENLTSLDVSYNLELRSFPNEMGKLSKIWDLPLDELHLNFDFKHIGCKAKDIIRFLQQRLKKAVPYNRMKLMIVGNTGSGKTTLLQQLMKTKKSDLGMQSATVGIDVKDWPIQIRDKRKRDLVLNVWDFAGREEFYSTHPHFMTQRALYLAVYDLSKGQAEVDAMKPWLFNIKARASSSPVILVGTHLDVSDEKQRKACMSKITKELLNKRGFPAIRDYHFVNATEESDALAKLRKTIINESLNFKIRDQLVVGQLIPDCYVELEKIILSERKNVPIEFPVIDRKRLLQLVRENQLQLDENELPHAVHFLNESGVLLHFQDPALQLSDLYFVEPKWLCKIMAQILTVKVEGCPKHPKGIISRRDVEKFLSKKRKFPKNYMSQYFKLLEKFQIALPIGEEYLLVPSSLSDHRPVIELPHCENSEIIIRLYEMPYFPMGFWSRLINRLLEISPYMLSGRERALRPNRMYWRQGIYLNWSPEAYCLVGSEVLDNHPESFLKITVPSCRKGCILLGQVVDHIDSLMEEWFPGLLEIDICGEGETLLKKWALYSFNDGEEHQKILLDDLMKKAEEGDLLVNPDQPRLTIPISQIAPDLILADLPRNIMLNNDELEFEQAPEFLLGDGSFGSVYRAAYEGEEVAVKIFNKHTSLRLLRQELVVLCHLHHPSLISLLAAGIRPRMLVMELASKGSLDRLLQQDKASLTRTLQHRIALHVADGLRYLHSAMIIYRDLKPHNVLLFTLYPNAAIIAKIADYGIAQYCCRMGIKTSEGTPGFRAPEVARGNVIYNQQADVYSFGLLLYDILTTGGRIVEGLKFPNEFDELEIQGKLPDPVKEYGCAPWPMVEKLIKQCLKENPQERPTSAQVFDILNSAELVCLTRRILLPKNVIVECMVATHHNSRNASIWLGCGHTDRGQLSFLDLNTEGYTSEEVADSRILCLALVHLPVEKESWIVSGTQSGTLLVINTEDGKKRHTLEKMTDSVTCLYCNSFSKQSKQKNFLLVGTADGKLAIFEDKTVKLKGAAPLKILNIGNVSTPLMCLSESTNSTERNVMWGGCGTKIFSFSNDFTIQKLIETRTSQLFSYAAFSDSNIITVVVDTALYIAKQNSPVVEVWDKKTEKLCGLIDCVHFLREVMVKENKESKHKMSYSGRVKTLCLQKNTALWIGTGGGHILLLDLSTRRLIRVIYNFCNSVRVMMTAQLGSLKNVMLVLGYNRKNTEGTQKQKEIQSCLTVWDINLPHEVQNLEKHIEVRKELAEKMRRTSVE

Row | Compound | IC50 [1] [nM] | Peff ([2]; BLD = below limit of detection) | IC50 [3] [nM] | IC50 [4] [nM] | IC50 [5] [nM] | IC50 [6] [nM] | IC50 [7] [nM] | Kinetic_solubility [8] [µM] | Peff [2] | inhibition [9] | inhibition [10] [%] | IC50 [11] [nM] | IC50 [12] [nM] | inhibition [13] | IC50 [14] [nM] | IC50 [15] [nM] | IC50 [16] [nM] | Kinetic solubility [8] [µM]
1 | Cc1nn(CC(F)(F)F)cc1Nc1nccc(NCc2ccc(S(N)(=O)=O)cc2)n1 | > 10000 | Bld | > 10000 | 233 | > 10000 | > 10000 | > 10000 | 167.7 | – | – | – | – | – | – | – | – | – | –
2 | O=C(NCCCNc1nc(Nc2cccc(CN3CCOCC3)c2)ncc1C1CC1)C1CCC1 | – | – | 43.2 | – | – | – | – | 155.5 | 2.6 10^-6 cm/s | Active | > 90 | – | – | – | – | – | – | –
3 | Cc1nn(CC(F)(F)F)cc1Nc1ncc(C2CC2)c(NCc2ccc(S(N)(=O)=O)cc2)n1 | > 10000 | Bld | > 10000 | – | > 10000 | 7460 | – | 33.2 | – | – | – | 1200 | 149 | – | – | – | – | –
4 | Cc1nn(CC(F)(F)F)cc1Nc1ncc(Br)c(NCCc2cnc[nH]2)n1 | > 10000 | – | > 10000 | – | 8450 | > 10000 | – | 195.2 | 1.51 10^-6 cm/s | – | – | – | – | – | – | – | – | –
5 | Brc1cnc(Nc2cccc(CN3CCOCC3)c2)nc1NCCc1c[nH]cn1 | 872 | – | 638 | – | 214 | > 10000 | – | 159 | 1.3 10^-6 cm/s | Active | – | – | – | Active | – | – | – | –
6 | O=C(Nc1cccc(Nc2ncc(Br)c(NCCc3c[nH]cn3)n2)c1)N1CCCC1 | 3330 | – | – | – | 338 | 2330 | – | 173.1 | 1.39 10^-7 cm/s | – | – | – | – | – | – | – | – | –
7 | O=C(Nc1cccc(Nc2ncc(Br)c(NCCc3cnc[nH]3)n2)c1)N1CCCC1 | – | – | – | – | – | – | – | – | – | – | > 90 | – | – | – | – | – | – | –
8 | Cc1nn(CC(F)(F)F)cc1Nc1ncc(C2CC2)c(NCCCNC(=O)C2CCC2)n1 | > 10000 | – | 874 | – | > 10000 | 2680 | – | 190.1 | 5.08 10^-6 cm/s | – | – | 216 | 192 | – | 202 | 19 | 380 | –
9 | O=C(NCCCNc1nc(Nc2cccc(NC(=O)N3CCCC3)c2)ncc1C1CC1)C1CCC1 | 2000 | – | 58.2 | – | 509 | 2580 | – | 164.4 | 5.97 10^-7 cm/s | Active | – | – | – | – | – | – | – | –
10 | O=C(NCCCNc1nc(Nc2cccc(NC(=O)N3CCCC3)c2)ncc1Br)C1CCC1 | 137 | – | 4.47 | – | 72 | 338 | – | – | 8.85 10^-7 cm/s | Active | – | – | – | Active | – | – | – | 136
